Compounds with a hit are over-represented: about 1.7% of the library has one in this group of screens.
CXCR6 inh: CXCR6 (human) receptor inhibition; CHO-K1 PathHunter CXCR6 beta-arrestin, luminescence; inhibition, % at 20 µM; O00574; 360,000 tested, 0.36% active; in the data active = inhibition above about 34%, passing the limit was not always enough;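 also: antagonist mode with CXCL16 agonist at 10 nM final; 0% = 10 nM CXCL16 with DMSO and 100% = unstimulated wells without agonist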
Target sequence (O00574 whole entry, looked up): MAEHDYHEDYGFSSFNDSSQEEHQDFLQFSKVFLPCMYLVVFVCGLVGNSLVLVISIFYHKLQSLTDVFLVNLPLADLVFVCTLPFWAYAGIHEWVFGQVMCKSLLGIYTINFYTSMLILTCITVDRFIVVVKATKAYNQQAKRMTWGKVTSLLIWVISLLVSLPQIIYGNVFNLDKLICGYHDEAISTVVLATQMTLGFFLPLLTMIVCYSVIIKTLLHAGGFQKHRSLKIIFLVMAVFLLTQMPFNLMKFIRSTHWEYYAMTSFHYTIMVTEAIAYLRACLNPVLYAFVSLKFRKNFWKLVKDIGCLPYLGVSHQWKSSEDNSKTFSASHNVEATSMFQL
PfGluPho inh: PfG6PD (Plasmodium falciparum) enzyme inhibition; PfGluPho enzyme, NADPH resazurin-diaphorase fluorescence; inhibition, % at 20 µM; 350,000 tested, 0.78% active;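 active = inhibition reaching at least a set limit at 20 µM in the primary screen, cut at about 59% in these data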;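 also: 0% = DMSO wells with substrate and 100% = DMSO wells lacking glucose-6-phosphate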
APJ ag: agonists of human APJ apelin receptor; P35414; CHO-K1 APJ PathHunter beta-arrestin, luminescence; 0% DMSO wells, 100% apelin; activation, % at 20 µM; 330,000 tested, 0.11% active; AID 2520;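 active = activation more than six SD over the plate average, tested at 20 µM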;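 also: 0% = DMSO alone and 100% = apelin-13 at 10 nM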
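Material: engineered CHO-K1 APJ arrestin reporter cells; amount: 1000 CHO-K1 reporter cells seeded per well; incubation: compound stimulation 90 min at 25 °C, detection 60 min; signal: luminescent beta-gal fragment complementation, chemiluminescent substrate; read-out basis: APJ agonist activity; controls: DMSO-only wells as negative, 10 nM Apelin-13 as positive control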
CCR6 antag: blocks CCL20-driven beta-arrestin recruitment at human CCR6; 340,000 tested, 0.49% active; AID 493098; inhibition, % at 20 µM; CHO-K1 CCR6 PathHunter beta-arrestin, luminescence, CCL20-stimulated;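 active = compounds whose inhibition of the agonist-driven luminescence signal at 20 µM reaches about 50%, limit read from the data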;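 also: cells stimulated with CCL20 at 14 nM final; plate controls were DMSO with CCL20 for no effect and DMSO without agonist for full effect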
APJ antagonist: APJ receptor antagonism | P35414 | CHO-K1 APJ beta-arrestin complementation, luminescence | inhibition, % at 20 µM | 330,000 tested, 0.32% active | AID 2521;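 active = inhibition above about 40% at 20 µM, limit read from the data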;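 also: cells challenged with 10 nM apelin-13 agonist together with compound; plate controls were apelin-13 plus DMSO wells for no effect and DMSO wells lacking apelin-13 for full effect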
B2AR ag: human beta-2 adrenergic receptor agonism by FAP. Am2.2-beta2AR cells, FAP receptor internalization, flow cytometry. response, % (concentration not given with the values). 340,000 tested, 0.43% active;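 active = response above a set limit, near 3 SD of response in nonfluorescent compounds, cut at about 42% in these data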
Beta2AR ag CP1: agonists of human beta-2 adrenergic receptor | 1,100 tested, 25% active | percent response (surface receptor), % at 10 µM | Am2.2-beta2AR cells, FAP surface receptor, flow cytometry; hits give low values | shares compounds with B2AR ag;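 active = surface receptor percent response at or below 58%, roughly 3 SD from nonfluorescent compounds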
FAP fluor counter: fluorescence artifact in beta-2AR agonist FAP counterscreen; shares compounds with B2AR ag; Am2.2 cells, FAP fluorogen flow cytometry; hits give low values; calls only at 10 µM; 1,100 tested, under 10 active; AID 588765;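 active = percent response below a set limit in fluorescence channel 1 and below 50% in channel 8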
* = called active by the depositor; i = inactive; . = not tested or not shown.

SMILES | CXCR6 inh | PfGluPho inh | APJ ag | CCR6 antag | APJ antagonist | B2AR ag | Beta2AR ag CP1 | FAP fluor counter
COc1cc(N(CCCn2cnc3c(SC)ncnc32)CCCn2cnc3c(SC)ncnc32)cc(OC)c1OC | -3 | 44 | . | . | . | . | . | .
NC(=O)CC(NC(=O)Cc1ccc(Br)cc1)c1ccc(N2CCN(c3ccccn3)CC2)c([N+](=O)[O-])c1 (stereo unspecified) | 2 | 11 | 3 | 12 | 18 | 63* | 89 | i
c1ccc(-c2nnc(SCc3nc4ccccc4[nH]3)n2Cc2ccco2)cc1 | -1 | 23 | -2 | -31 | 19 | -12 | 138 | i
O=C(/C=C/c1ccccn1)c1ccc(Br)cc1O | -1 | 19 | . | 17 | . | -3 | . | .
COc1ccc(S(=O)(=O)N2CCCCCC2)cc1C(=O)N(C)Cc1ccc(OC)c(OC)c1OC | -1 | -4 | -6 | 8 | 18 | 51* | 108 | i
CCCCn1nc(C(=O)Nc2cc(C(F)(F)F)ccc2N2CCOCC2)ccc1=O | 1 | 10 | -2 | 5 | 12 | -3 | . | .
O=C1CC(C(=O)Nc2ccc(C(=O)N3CCOCC3)cc2)C2(CCCCC2)O1 (stereo unspecified) | 0 | -9 | -1 | 9 | 9 | 52* | 136 | i
Cc1ccc(S(=O)(=O)N2C[C@H]3C(=O)C[C@@H](c4ccccc4)N(S(=O)(=O)c4ccc(C)cc4)[C@H]3C[C@H]2c2cccs2)cc1 | 3 | . | . | . | . | . | . | .
NS(=O)(=O)c1cccc(NC(=O)c2cccc(N3C(=O)c4ccccc4C3=O)c2)c1 | 3 | -3 | 4 | 0 | 8 | -7 | 108 | i
CC(=O)Nc1cc(C)ns1 | 0 | -5 | . | 0 | . | -6 | . | .
COc1ccc(OCCCC(=O)Nc2cc(S(=O)(=O)N3CCCCC3)ccc2C)cc1 | 6 | 7 | -3 | 8 | 17 | -4 | . | .
CCCCC(=O)Nc1ccc(C(=O)N(CC)c2ccccc2C)cc1 | -6 | -8 | -3 | 23 | -30 | 63* | 74 | i
CC(=O)c1cccc(NC(=O)c2cccc(N3C(=O)c4ccccc4C3=O)c2)c1 | 2 | -17 | -1 | 14 | 8 | 7 | 100 | i
CC(=O)Nc1ccc(N2CC(C)(C)C2=O)cc1 | 0 | -16 | -1 | 3 | 11 | -3 | . | .
COC(=O)[C@]1(C)N[C@H](CN(C)C(=O)NC(C)C)[C@@H]2C(=O)N(C)C(=O)[C@@H]21 | -6 | -10 | -3 | -1 | -2 | -3 | . | .
Cc1ccc(C2/C(=C(\O)c3ccc4c(c3)OCCO4)C(=O)C(=O)N2CC2CCCO2)cc1 (stereo unspecified) | 3 | -17 | -1 | 3 | 9 | 8 | . | .
CN(C(=O)c1ccc(NC(=O)Cc2cccc(NC(=O)C3CCN(C(=O)C4CCCCC4)CC3)c2)cc1)C1CC1 | -4 | -16 | . | 5 | . | -4 | 115 | i
CCCCCCCCCCOC(=O)Cn1c(COc2ccccc2C)[n+](C)c2ccccc21 | 6 | 21 | -1 | 20 | 32 | 68* | 105 | i
CCOc1ccc(-n2nc3ccc(NC(=O)c4ccc5c(c4)OCCO5)cc3n2)cc1 | 6 | -2 | 6 | 0 | -22 | 69* | 98 | i
COc1ccc(CC(=O)N/N=C/c2sccc2C)cc1 | -6 | -4 | -2 | 13 | -19 | 5 | . | .
CN(CC(=O)N1CCN(c2ccccn2)CC1)S(=O)(=O)c1ccc(Br)cc1 | 5 | -19 | -4 | -26 | -13 | 107* | 27* | i
Cc1nc2oc3c(=O)[nH]cnc3c2c2c1COC(C)(C)C2 | -2 | 14 | -1 | 2 | 19 | -4 | 99 | i
CS(=O)(=O)N(CC(=O)Nc1ccccc1C(=O)N1CCOCC1)c1cccc(F)c1 | -3 | 8 | -3 | 2 | 10 | 3 | . | .
O=C(Nc1ccc2oc(-c3ccccc3F)nc2c1)c1ccc2c(c1)OCCO2 | -5 | 21 | 4 | -6 | 8 | 23 | 88 | i
CC1CCCCC1NCC(=O)NCc1ccc(F)cc1 (stereo unspecified) | -4 | -21 | -5 | 15 | -8 | 6 | . | .
SMILES | CXCR6 inh | PfGluPho inh | APJ ag | CCR6 antag | APJ antagonist | B2AR ag | Beta2AR ag CP1 | FAP fluor counter
Cc1cccc(C)c1NC(=S)NNc1ncc(C(F)(F)F)cc1Cl | 16 | 4 | -5 | 29 | 29 | 3 | . | .
COCc1nnc(NC(=O)C(C)C)s1 | -5 | -6 | 3 | 1 | -12 | 53* | 95 | i
N#Cc1cc(-c2ccccc2)nnc1Oc1ccccc1Cl | 0 | 2 | 1 | 1 | 3 | 57* | 18* | i
CCOc1ccc(C(C(=O)NC2CCCC2)N(C(=O)CNC(=O)c2ccco2)c2cccnc2)cc1 (stereo unspecified) | -3 | -17 | -1 | 7 | 26 | -10 | . | .
CCN(CC)CCNC(=O)c1cn(CC)c2ccc(S(=O)(=O)N3CCc4ccccc4C3)cc2c1=O | 11 | -1 | 0 | 24 | 14 | -9 | . | .
O=C1Nc2ccc(F)cc2C12Nc1ccccc1-c1nnc(SCc3ccccc3)nc1O2 (stereo unspecified) | 5 | -20 | -12 | 30 | 32 | 2 | . | .
CCC(=O)N1CCc2cc(Br)cc(S(=O)(=O)N(C)c3ccc(OC)cc3)c21 | 3 | 5 | 4 | 12 | -15 | 101* | 19* | i
COc1cccc(C(=O)NCCCNc2nc3cc(C)cc(C)c3cc2C#N)c1 | 9 | 7 | . | . | . | . | . | .
CCN(CC)S(=O)(=O)c1cc(NC(=O)C2=COCCO2)ccc1Cl | 5 | -2 | -5 | 13 | -16 | 115* | 24* | i
CCOC(=O)N1CCN(C(=O)CN(C)S(=O)(=O)c2ccc(Cl)cc2)CC1 | -1 | 2 | 2 | 6 | 16 | 82* | 15* | i
O=C(N/N=C/c1cccc(O)c1)C(=O)N1CCCCCC1 | -2 | -13 | 2 | 14 | 10 | 4 | . | .
COCCCNC(=O)c1cc(-c2cccnc2)nc2ccc(S(=O)(=O)N3CCCCCC3)cc12 | 4 | -21 | -2 | 26 | 16 | 17 | 94 | i

From PubChem
